Reference: ChEMBL document CHEMBL1143786, “Constrained analogs of CB-1 antagonists: 1,5,6,7-Tetrahydro-4H-pyrrolo[3,2-c]pyridine-4-one derivatives” (Bioorg Med Chem Lett, 2007)

What was measured:
Cannabinoid receptor 1 [1] = biological target: T1, Cannabinoid receptor 1 (Homo sapiens, UniProt P21554); assay: Displacement of [3H]CP-55940 from human CB1 receptor expressed in HEK cells; type: cell-based, HEK293
In short: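 Membranes from HEK 293 cells expressing human CB-1, suspended in ice-cold 50 mM Tris pH 7.4, 2.5 mM EDTA, 5 mM MgCl2, 0.1% fatty acid free BSA; 3.3 µg protein incubated with 0.3 nM [3H]CP 55940 and graded compound, 30 °C, 90 min with shaking, triplicate. Nonspecific binding defined with 10 µM WIN 55212-2; filtration through GF/C, scintillation counting; Ki via Cheng–Prusoff from nonlinear-regression IC50.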

Rattus norvegicus [2] = assay: Reduction in body weight in genetically obese Zucker rat at 5 mg/kg, po qd; type: functional; design: scale not given: the % may be the effect or the level left
In short: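 Zucker fa/fa rats, single-housed on grid floors, sham-dosed with vehicle for at least 5 days, then weight-matched on 2-day baseline. Daily oral dosing at 5 mg/kg, 2 mL/kg, in PEG/methanesulfonic acid (80:20) before the nocturnal feeding phase. Body weight recorded daily over 9 days; mean ± SEM, 9–10 rats/group.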

[3] = Cmax in Wistar rat at 10 mg/kg, po; type: ADME, organism-based; design: dose 10 mg/kg, route oral; settings: in vivo
In short: (§1)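 Male Wistar rats, single oral dose of 10 mg/kg. Plasma exposure measured as Cmax and as AUC over 0–2 h.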

[4] = AUC ( 0 to 2 hrs) in Wistar rat at 10 mg/kg, po; type: ADME, organism-based; design: time < 2 hr, dose 10 mg/kg, route oral; settings: plasma; in short: as §1
Rattus norvegicus [5] = assay: Reduction in food intake in fasted-refed Wistar rat at 10 mg/kg, po after 4 hrs; type: functional; design: scale not given: the % may be the effect or the level left
In short: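 Wistar rats fasted overnight (18 h), then given vehicle or compound orally at 10 mg/kg as a suspension in 30% cyclodextrin, 2 mL/kg, 1 h before re-feeding. Cumulative food intake from pre-weighed jars at 30, 60, 90, 180 and 240 min.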

Cannabinoid receptor 2 = Cannabinoid receptor 2 (Homo sapiens, UniProt P34972); assay: Displacement of [3H]CP-55940 from human CB2 receptor expressed in HEK cells; type: cell-based, HEK293
Chain of Cannabinoid receptor 2 (P34972 whole entry): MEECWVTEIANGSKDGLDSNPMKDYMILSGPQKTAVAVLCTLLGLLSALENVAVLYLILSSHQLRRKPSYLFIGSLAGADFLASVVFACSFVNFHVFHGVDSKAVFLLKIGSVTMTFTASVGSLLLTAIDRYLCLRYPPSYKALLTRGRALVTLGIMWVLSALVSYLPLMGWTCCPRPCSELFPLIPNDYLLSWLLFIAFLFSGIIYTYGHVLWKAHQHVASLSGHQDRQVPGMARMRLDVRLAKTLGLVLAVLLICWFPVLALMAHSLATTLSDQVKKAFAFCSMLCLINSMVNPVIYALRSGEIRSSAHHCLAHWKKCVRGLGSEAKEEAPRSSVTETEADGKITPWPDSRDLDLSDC
In short: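 Membranes from HEK 293 cells expressing human CB-2, in ice-cold 50 mM Tris pH 7.4, 2.5 mM EDTA, 5 mM MgCl2, 0.1% fatty-acid-free BSA. 3.3 µg protein with 0.3 nM [3H]CP 55940 and varying competitor, triplicate, 30 °C for 90 min with shaking. Nonspecific binding with 10 µM WIN 55212-2. Filtration onto GF/C, scintillation counting; Ki from IC50 by Cheng–Prusoff.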

Cannabinoid receptor 1 [6] = biological target: T1, Cannabinoid receptor 1; assay: Antagonist activity at CB1 receptor; type: functional

T1 sequence (P21554 whole entry): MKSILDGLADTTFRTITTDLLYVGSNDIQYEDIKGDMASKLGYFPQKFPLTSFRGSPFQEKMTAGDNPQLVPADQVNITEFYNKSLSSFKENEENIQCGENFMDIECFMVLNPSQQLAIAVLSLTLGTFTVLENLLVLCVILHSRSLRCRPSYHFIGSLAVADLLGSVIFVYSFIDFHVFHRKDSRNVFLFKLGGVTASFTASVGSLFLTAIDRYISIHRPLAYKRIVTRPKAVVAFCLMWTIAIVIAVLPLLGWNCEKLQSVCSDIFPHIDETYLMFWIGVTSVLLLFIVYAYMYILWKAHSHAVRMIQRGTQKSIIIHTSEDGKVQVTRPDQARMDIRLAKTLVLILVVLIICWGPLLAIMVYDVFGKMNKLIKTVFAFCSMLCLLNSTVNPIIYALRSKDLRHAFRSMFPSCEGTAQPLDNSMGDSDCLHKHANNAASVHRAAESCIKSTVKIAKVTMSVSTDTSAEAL

Compound | Ki (Cannabinoid receptor 1 [1]) [nM] | IC50 (Cannabinoid receptor 1 [1]) [nM] | further results
COc1ccc(-c2c(C)c3c(n2-c2ccc(Cl)cc2Cl)CCN(C2CCCCC2)C3=O)cc1 | 7.9 |  | 
Cc1c2c(n(-c3ccccc3Cl)c1-c1ccc(Cl)cc1)CCN(C1CCCCC1)C2=O | 2.8 |  | 
Cc1c2c(n(-c3ccc(Cl)cc3Cl)c1-c1cc3ccccc3s1)CCN(C1CCCCC1)C2=O |  | 23 | 
Cc1c(C(=O)NN2CCCCC2)nn(-c2ccc(Cl)cc2Cl)c1-c1ccc(Cl)cc1 [RIMONABANT] |  |  | Activity (Rattus norvegicus [2]): -5.6%
COc1ccc(-c2c(C)c3c(n2-c2ccccc2Cl)CCN(N2CCCCC2)C3=O)cc1 | 20 |  | Cmax [3]: 620 nM; AUC(0-t) at 2 h [4]: 0.58 µM·h; Activity (Rattus norvegicus [5]): 36%; Activity (Rattus norvegicus [2]): -3%; Ki (Cannabinoid receptor 2): 850 nM
Cc1c2c(n(-c3ccc(Cl)cc3Cl)c1-c1ccc(Cl)cc1)CCN(N1CCCCC1)C2=O | 2.2 |  | Kb (Cannabinoid receptor 1 [6]): 12 nM; Ki (Cannabinoid receptor 2): 1300 nM
Cc1c2c(n(-c3ccc(Cl)cc3Cl)c1-c1cccnc1)CCN(C1CCCCC1)C2=O | 390 |  | 
C=Cc1ccc(-c2c(C)c3c(n2-c2ccc(Cl)cc2Cl)CCN(C2CCCCC2)C3=O)cc1 | 9.8 |  | 
COc1ccc(-c2c(C)c3c(n2-c2ccccc2C)CCN(N2CCCCC2)C3=O)cc1 | 74 |  | 
Cc1c2c(n(-c3ccc(Cl)cc3Cl)c1-c1ccc3c(c1)OCO3)CCN(C1CCCCC1)C2=O |  | 12 | 
COc1cccc(-c2c(C)c3c(n2-c2ccc(Cl)cc2Cl)CCN(C2CCCCC2)C3=O)c1 |  | 6.8 | 
CSc1ccc(-c2c(C)c3c(n2-c2ccc(Cl)cc2Cl)CCN(C2CCCCC2)C3=O)cc1 | > 2500 |  | 
Cc1c2c(n(-c3c(Cl)cccc3Cl)c1-c1ccc(Cl)cc1)CCN(C1CCCCC1)C2=O | 200 |  | 
Cc1c2c(n(-c3ccc(Cl)cc3Cl)c1-c1ccc(F)cc1)CCN(C1CCCCC1)C2=O | 6 |  | 
Cc1c2c(n(-c3ccc(Cl)cc3Cl)c1-c1ccco1)CCN(C1CCCCC1)C2=O |  | 20 | 
Cc1c2c(n(-c3ccc(Cl)cc3Cl)c1-c1cccc(N)c1)CCN(C1CCCCC1)C2=O | 450 |  | 
Cc1c2c(n(-c3ccc(Cl)cc3Cl)c1-c1ccc(C(=O)O)cc1)CCN(C1CCCCC1)C2=O | > 2500 |  | 
Cc1c2c(n(-c3ccc(Cl)cc3Cl)c1-c1ccc(N)cc1)CCN(C1CCCCC1)C2=O | 920 |  | 

Compound | Ki (Cannabinoid receptor 1 [1]) [nM] | IC50 (Cannabinoid receptor 1 [1]) [nM] | further results
Cc1c2c(n(-c3ccc(Cl)cc3Cl)c1-c1ccccc1)CCN(C1CCCCC1)C2=O |  | 16 | 
COc1ccc(-c2c(C)c3c(n2-c2ccc(Cl)cc2Cl)CCN(C2CCCCC2)C3=O)cc1OC | 5.5 |  | 
Cc1c2c(n(-c3ccc(Cl)cc3Cl)c1-c1ccsc1)CCN(C1CCCCC1)C2=O |  | 37 | 
Cc1cccc(-c2c(C)c3c(n2-c2ccc(Cl)cc2Cl)CCN(C2CCCCC2)C3=O)c1 |  | 17 | 
Cc1c2c(n(-c3ccc(Cl)cc3Cl)c1-c1cccs1)CCN(C1CCCCC1)C2=O |  | 19 | 
Cc1cn(-c2ccc(Cl)cc2Cl)c2c1C(=O)N(C1CCCCC1)CC2 | 240 |  | 
Cc1c2c(n(-c3ccc(Cl)cc3)c1-c1ccc(Cl)cc1)CCN(C1CCCCC1)C2=O | > 2500 |  | 
COc1ccc(-c2c(C)c3c(n2-c2ccccc2Cl)CCN(C2CCCCC2)C3=O)cc1 | 7.5 |  | 
Cc1ccc(-c2c(C)c3c(n2-c2ccc(Cl)cc2Cl)CCN(C2CCCCC2)C3=O)cc1 | 10 |  | 
COc1ccc(-c2c(C)c3c(n2-c2ccccc2C)CCN(C2CCCCC2)C3=O)cc1 |  | 22 | 
Cc1c2c(n(-c3ccc(Cl)cc3Cl)c1-c1ccc(Cl)cc1)CCN(C1CCCCC1)C2=O | 7.5 |  | Cmax [3]: < 50 nM; Kb (Cannabinoid receptor 1 [6]): 6.5 nM; Ki (Cannabinoid receptor 2): 8300 nM
Cc1c2c(n(-c3ccc(Cl)cc3Cl)c1-c1cccc(C(F)(F)F)c1)CCN(C1CCCCC1)C2=O |  | 67 | 
Cc1c2c(n(-c3ccc(Cl)cc3Cl)c1-c1ccc(C(F)(F)F)cc1)CCN(C1CCCCC1)C2=O | 4.1 |  | 
Cc1c2c(n(-c3ccccc3Cl)c1-c1ccc(Cl)cc1)CCN(N1CCCCC1)C2=O | 3.5 |  | Ki (Cannabinoid receptor 2): 1100 nM
Cc1ccccc1-n1c2c(c(C)c1-c1ccc(F)cc1)C(=O)N(C1CCCCC1)CC2 |  | 40 | 
Cc1c2c(n(-c3ccc(Cl)cc3)c1-c1ccc(Cl)cc1Cl)CCN(C1CCCCC1)C2=O | > 2500 |  | 
Cc1ccccc1-n1c2c(c(C)c1-c1ccc(C(F)(F)F)cc1)C(=O)N(C1CCCCC1)CC2 |  | 9.3 | 
